Variants at the floor of the assay were thinned out.
B1: tRNA (parent)
chain: GUUCCGUUGGCGUAAUGGUAACGCGUCUCCCUCCUAAGGAGAAGACUGCGGGUUCGAGUCCCGUACGGAACG

Variants of: B1
Experiment: yeast fitness relative to wild type (ratio to wild type); higher = fitter; tRNA-Arg(CCU), competitive growth, 37 C, YPD
How it was run: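 Genotype frequency changes were the basis for Darwinian fitness relative to wild type. The frequencies came from 100-nucleotide paired-end sequencing of gene amplicons from the start population and each end population of pooled yeast strains with tRNA-Arg(CCU) gene variants at the native locus. Competition ran in YPD at 37°C for 24 hours in six replicates, genotypes needed ≥ 100 starting reads, and estimates < 0.5 were set to 0.5.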
Work on GUUCCGUUGGUGUAAUGGUAACGCGUCUCCCUCCUAAGGAGUAGACUGCGGGUUCGAGUACCGUUCGGAACG [C11U A42U C60A A65U] yielded a yeast fitness of 0.553.
For GUUCCGUUGGUGUAAUGGUAACGCGUCUCCCUCCUAAGGAGAAGACUGCGGGUUCGGGUCUCGUACGGAACG [C11U A57G C61U], the yeast fitness was ≤ 0.5.
In the case of GUUCCGUUGGUGUAAUGGUAACGCGUCUCCCUCCUAAGGAGAAGACUGCGGGUUCGGGUCACGUACGGAACG [C11U A57G C61A], the yeast fitness is reported as ≤ 0.5.
GUUCCGUUGGUGUAAUGGUAACGCGUCUCCCUCCUAAGGUGAAGAUUGCGGGUUCGAGUGCCGUACGGAACG [C11U A40U C46U C60G] showed a yeast fitness of 0.589.
In the case of GUUCCGUUGGUGUAAUGGUAAGGCGUCUCCCUCCUAAGGAGGAGACUGCGGGUUCGAGCCCCGUACGGAACG [C11U C22G A42G U59C], the yeast fitness is reported as ≤ 0.5.
GUUCCGUUGGUGUAAUGGUAACGCGUCUCCCUCCUAAGGAGCAGACUACGGGUUCGAGUCCCGUACGGAACG [C11U A42C G48A] showed a yeast fitness of 0.566.
Work on GUUCCGUUGGUGUAAUGGUAACGCGUCUCCCUCCUAAGGAGUAGACUGCGGGUUCGAGUCCCGUAAGGAACG [C11U A42U C66A] yielded a yeast fitness of 0.51.
For GUUCCGUUGGUGUAAUGGUAACGCGUCUCCCUCCUAAGGUGAAGAUUGCGGGUUCGAGUCCCCUACGGAACG [C11U A40U C46U G63C], the yeast fitness was ≤ 0.5.
For GUUCCGUUGGUGUAAUGGUAACGCGUCUCCCUCCUAAGGAGAAGUCUGCGGGUUCGAGUCCCGUACGGUACG [C11U A45U A69U], the yeast fitness was 0.915.
With GUUCCGUUGGUGUAAUGGUAACGCGUCUCCCUCCUAAGGAGAAGUCUGCGGGUUCGAGUCCCGUACGGCACG [C11U A45U A69C] the yeast fitness was 0.874.
For GUUCCGUUGGUGUAAUGGUAACGCGUCUCCCUCCUAAGGAGACGACUCCGGGUUCGAGUCCCGCACGGAACG [C11U A43C G48C U64C], the yeast fitness was ≤ 0.5.
In the case of GUUCCGUUGGUGUAAUGGUAAAGCGUCUGCCUUCUAAGGAGAAGACUGCGGGUUCCAGUCCCGUACGGAACG [C11U C22A C29G C33U G56C], the yeast fitness is reported as ≤ 0.5.
Work on GUUCCGUUGGUGUAAUGGUAACGCGUCUCCCUCCUAAGGAGAUGACUGCGGGUUCGAGUCCCGUACGGAGCG [C11U A43U A70G] yielded a yeast fitness of 0.738.
Work on GUUCCGUUGGUGUAAUGGUAACGCGUCUCCCUCCUAAGGAGAAGACUGCGGGUUCGAGUCCCGUACGGACCG [C11U A70C] yielded a yeast fitness of 0.898.
Work on GUUCCGUUGGUGUAAUGGUAACGCGUCUCCCUCCUAAGGAGAAGACUGCGGGUUCGAGUCCCGUACGGAUCG [C11U A70U] yielded a yeast fitness of 0.88.
In the case of GUUCCGUUGGUGUAAUGGUAACGCGUCUCCCUCCUAAGGAGAAGACUGCGGGUUCGCGUCCCGUACGGAACG [C11U A57C], the yeast fitness is reported as 0.622.
GUUCCGUUGGUGUAAUGGUAACGCGUCUCCCUCCUAAGGAGAAGACUGCGGGUUCGGGUCCCGUACGGAACG [C11U A57G] gave a yeast fitness of 0.816.
GUUCCGUUGGUGUAAUGGUAACGCGUCUCCCUCCUAAGGAGAAGCCUGCGAGUUCGAGUCCCGUACGGAACG [C11U A45C G51A] showed a yeast fitness of 0.611.
For GUUCCGUUGGUGUAAUGGUAACGCGUCUCCCUCCUAAGGAGGAGAGUGCGGGUUCCAGUCCCGUCCGGAACG [C11U A42G C46G G56C A65C], the yeast fitness was ≤ 0.5.
With GUUCCGUUGGUGUAAUGGUAACGCGUCUCCCUCCUAAGGAGAAGUCUGCGGGCUCGAGUCCCGUACGGAACG [C11U A45U U53C] the yeast fitness was 0.66.
With GUUCCGUUGGUGUAAUGGUAACGCGUCUCCCUCCUAAGGAGAUGCCUGCGGGUUCGAGUCCCGUACCGAACG [C11U A43U A45C G67C] the yeast fitness was ≤ 0.5.
GUUCCGUUGGUGUAAUGGUAACGCGUCUCCCUCCUAAGGAGACAACUGCGGGUUCGAGUCCCGUACGGAACG [C11U A43C G44A] showed a yeast fitness of 0.741.
Variant GUUCCGUUGGUGUAAUGGUAACGCGUCUCCCUCCUAAGGAGACGACUGCGGGUUCGAGUCCUGUACGGAACG [C11U A43C C62U] has a yeast fitness of 0.692.
GUUCCGUUGGUGUAAUGGUAACGCGUCUCCCUCCUAAGGGGAAGAAUGCGGGUUCGAGUCCCGUACGGAACG [C11U A40G C46A] showed a yeast fitness of 0.792.
Variant GUUCCGUUGGUGUAAUGGUAACGCGUCUCCCUCCUAAGGGGAAGACUGCGGGUUCGAGUCCCGUACCGUACG [C11U A40G G67C A69U] has a yeast fitness of 0.574.
In the case of GUUCCGUUGGUGUAAUGGUAACGCGUCUCCCUCCUAAGGAGAAGACUGCGGGUUCGAGUCCCGUGCGGAUCG [C11U A65G A70U], the yeast fitness is reported as 0.606.
With GUUCCGUUGGUGUAAUGGUAAGGCGUCUCCCUCCUACGGAGGAAACUGCGGGUUCGAGUCCCGUACGGAACG [C11U C22G A37C A42G G44A] the yeast fitness was ≤ 0.5.
Work on GUUCCGUUGGUGUAAUGGUAACGCGUCUCCCUCCUAAGGAGAAGACUGCGGGUUCGAGUCCCGUACGGCUCG [C11U A69C A70U] yielded a yeast fitness of 0.814.
With GUUCCGUUGGUGUAAUGGUAACGCGUCUCCCUCCUAAGGAGAAGUCUGGGGGUUCGAGUCCCGUUCGGAACG [C11U A45U C49G A65U] the yeast fitness was ≤ 0.5.
In the case of GUUCCGUUGGUGUAAUGGUAACGCGUCUCCCUCCUAAGGUGAAGACUGCGGGUUUGAGUCCCGUACGAAACG [C11U A40U C55U G68A], the yeast fitness is reported as ≤ 0.5.
In the case of GUUCCGUUGGUGUAAUGGUAACGCGUCUCCCUCCUAAGGAGGAGACUGCGGGUUCGAGCCUCGUACGGAACG [C11U A42G U59C C61U], the yeast fitness is reported as ≤ 0.5.
For GUUCCGUUGGUGUAAUGGUAAAGCGUCUGCCUUCUAAGGAGAAGACUGCGGGUUCGAGUCCCGUACGGAACG [C11U C22A C29G C33U], the yeast fitness was 0.519.
For GUUCCGUUGGUGUAAUGGUAACGCGUCUCCCUCCUAAGGAGCAGACCGCGGGUUCGAGUCCCGUACGGAACG [C11U A42C U47C], the yeast fitness was 0.764.
For GUUCCGUUGGUGUAAUGGUAACGCGUCUCCCUCCUAAGGAGAAGACUGCGGGUUCGAGUCCCGUCCGGAACG [C11U A65C], the yeast fitness was 0.933.
GUUCCGUUGGUGUAAUGGUAACGCGUCUCCCUCCUAAGGAGAAGACUGCGGGUUCGAGUCCCGUUCGGAACG [C11U A65U] showed a yeast fitness of 0.923.
Work on GUUCCGUUGGUGUAAUGGUAACGCGUCUCCCUCCUAAGGAGAAGACUGCGGGUUCGAGUCCCGUGCGGAACG [C11U A65G] yielded a yeast fitness of 0.935.
With GUUCCGUUGGUGUAAUGGUAACGCGUCUCCCUCCUAAGGAGAGGACUGCGGGUUCGAGUCCCGUACGGAACG [C11U A43G] the yeast fitness was 0.945.

Source: the RNAGym collection of RNA variant scans (doi:10.1126/science.aae0568)
